# APOBEC3A inh = inhibitors of human APOBEC3A DNA deaminase; inhibition, % at 20 µM; P31941; 330,000 tested, 0.41% active; recombinant A3A, FAM/TAMRA ssDNA deamination fluorescence; AID 493011;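 active = at least 40% inhibition at 20 µM here, with at most 30% in a related deaminase screen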;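 also: plate controls were A3A with DMSO for no effect and wells lacking A3A enzyme for full effect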
# Target sequence (P31941 whole entry, looked up): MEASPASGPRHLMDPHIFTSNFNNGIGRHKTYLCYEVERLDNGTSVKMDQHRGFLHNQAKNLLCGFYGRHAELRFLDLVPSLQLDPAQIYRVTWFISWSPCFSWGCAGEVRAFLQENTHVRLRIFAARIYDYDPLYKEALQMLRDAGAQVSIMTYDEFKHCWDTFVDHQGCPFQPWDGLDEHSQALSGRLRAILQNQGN
# p-CIP stab down = compounds decreasing mouse p/CIP protein stability; AID 1984; decrease of EGFP signal, % at 10 µM; Q05BA5; F442A p/CIP-EGFP cells, EGFP fluorescence, 16 h; 290,000 tested, 0.01% active;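 active = EGFP signal decrease of at least 30% at 10 µM or well 3 SD below plate mean, unless failing retest; inactive = the rest, including hits failing retest or dose response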
# Tb MetRS inh = Trypanosoma brucei MetRS inhibition. purified T. brucei MetRS, ATP depletion, Kinase-Glo luminescence. inhibition, % at 11.9 µM. 360,000 tested, 0.4% active;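 active = inhibition above a per-plate cutoff of the control wells' mean inhibition plus 3 SD, cut at about 5.5% in these data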;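 also: 0% = DMSO wells median and 100% = median of wells with control inhibitor compound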
#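 Test system – parasite MetRS enzyme · Reagent – substrates ATP, L-methionine and bulk Escherichia coli tRNA · Doses – 11.9 µM compound single dose, 0.9% DMSO · Times – 15 min enzyme-compound preincubation, 2 h reaction, 10 min detection, 25 °C · Signal – Kinase-Glo luminescence, ATP depletion format · Controls – DMSO-only wells as low control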
# APOBEC3G inh = inhibitors of human APOBEC3G DNA deaminase; Q9HC16; recombinant A3G, ssDNA deamination FAM/TAMRA fluorescence; inhibition, % at 20 µM; 330,000 tested, 0.28% active; AID 493012;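 active = inhibition of at least 40% at 20 µM, with no more than 30% in the related APOBEC3A deaminase screen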;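 also: plate controls were DMSO wells with A3G for no effect and wells lacking A3G enzyme for full effect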
# PHOSPHO1 inh = PHOSPHO1 (human) inhibition | inhibition, % at 13.3 µM | recombinant PHOSPHO1, absorbance phosphatase assay | 290,000 tested, 1.1% active | Q8TCT1 | AID 1565; in the data active = inhibition above about 60%
# Target sequence (Q8TCT1 whole entry, looked up): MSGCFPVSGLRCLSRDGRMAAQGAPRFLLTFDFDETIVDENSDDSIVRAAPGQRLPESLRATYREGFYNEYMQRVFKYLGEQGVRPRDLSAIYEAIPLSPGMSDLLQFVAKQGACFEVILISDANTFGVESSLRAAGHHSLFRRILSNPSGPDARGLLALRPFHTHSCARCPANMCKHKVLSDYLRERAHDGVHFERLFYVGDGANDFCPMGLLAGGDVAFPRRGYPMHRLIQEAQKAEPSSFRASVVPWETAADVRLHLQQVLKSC
# TbMetRS confirm = Trypanosoma brucei MetRS inhibition confirmed; 1,400 tested, 93% active; T. brucei MetRS enzyme, luminescence (ATP depletion); shares compounds with Tb MetRS inh; AID 624412; inhibition, % at 11.9 µM; in the data active = inhibition above about 7%
# Jurkat tox = kills Jurkat cells in T. brucei MetRS counterscreen. Jurkat cells viability, ATP luminescence. inhibition, % at 8.3 µM. shares compounds with Tb MetRS inh. 1,400 tested, 12% active; in the data active = inhibition above about 15%;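 also: 0% = vehicle and 100% = reference inhibitor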
# TbMetRS FP orth = T. brucei MetRS inhibition, orthogonal assay; AID 651607; shares compounds with Tb MetRS inh; inhibition, % at 11.9 µM; purified T. brucei MetRS, fluorescence polarization; 1,400 tested, 44% active; in the data active = inhibition above about 17%;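 also: 0% = vehicle wells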
# Numbers without * were called inactive; nt = no result shown. Hits are enriched below; roughly 1.8% of the tested compounds scored in any of these assays.
SMILES,APOBEC3A inh,p-CIP stab down,Tb MetRS inh,APOBEC3G inh,PHOSPHO1 inh,TbMetRS confirm,Jurkat tox,TbMetRS FP orth
COc1ccc(C2NN=C(c3ccc(C)cc3)S2)cc1 (stereo not given),nt,-2.4,-0.5,nt,21.6,nt,nt,nt
Clc1ccc2[nH]c3c(NCCN4CCOCC4)ncnc3c2c1,-0.3,-8.0,42.3*,-1.5,2.9,62.0*,3.4,26.4*
O=C(COC(=O)CSc1ccc(F)cc1)NNC(=O)c1ccc([N+](=O)[O-])cc1,-1.5,nt,-0.4,-9.7,nt,nt,nt,nt
O=C(Cn1cnc2ccccc21)Nc1cccc([N+](=O)[O-])c1,-0.3,2.8,81.0*,-9.9,36.5,94.7*,5.5,70.7*
COc1ccc(N2CCN(C(=O)CCCCn3c(=O)[nH]c4ccsc4c3=O)CC2)cc1,0.2,-5.6,6.7*,-6.7,28.5,12.6*,2.3,5.1
Cc1ccc(S(=O)(=O)N2CCC(C(=O)NNC(=O)c3ccc(F)cc3)CC2)cc1,1.0,5.2,0.1,-0.2,51.9,nt,nt,nt
O=C(NCc1nc2ccccc2[nH]1)C1=C[C@@H](c2ccc(Br)cc2)C[C@@H](OCCCCO)O1,-2.1,4.4,84.8*,-8.3,21.9,104.5*,1.1,105.7*
Nc1c(NC(=O)CC[n+]2ccccc2)cccc1[N+](=O)[O-],2.3,3.8,11.2*,2.0,11.7,18.4*,-3.7,2.1
CCc1nnc(NS(=O)(=O)c2ccc(Nc3ccc([N+](=O)[O-])c4nonc34)cc2)s1,1.9,-9.1,7.0*,-1.8,23.8,10.6*,-3.5,-2.9
COc1ccc(CNC(=O)CCSCc2cccc(F)c2)cc1,-0.8,2.7,0.9,-4.4,29.9,nt,nt,nt
OC(c1cc(F)cc(Cl)c1)c1ncc(-c2cccc(C(F)(F)F)c2)[nH]1 (stereo not given),nt,nt,15.9*,nt,nt,45.1*,4.4,30.7*
COc1ccc(Cn2nnnc2C(c2ccc(N(C)C)cc2)N2CCC(C)CC2)cc1 (stereo not given),0.5,0.3,-0.1,2.3,55.6,nt,nt,nt
CN(C)CCOCCOc1ccc(Cl)cc1Br,-6.7,-10.5,5.7*,-8.7,51.4,9.5*,3.7,7.8
O=C1S/C(=C\c2ccc(N3CCOCC3)o2)C(=O)N1Cc1c(F)cccc1Cl,-13.4,-21.8,-0.1,-12.5,10.0,nt,nt,nt
CCOC(=O)c1c(C)nc(C)c(C(=O)OCC)c1-c1ccc(OC)cc1,4.8,-8.8,0.0,-5.7,2.1,nt,nt,nt
CN(c1ccc(C(=O)NC2CCCCC2)cc1)S(=O)(=O)c1ccccc1,3.6,-14.9,0.0,-0.7,19.8,nt,nt,nt
CCN(C(=O)CSc1nnc(Nc2ccccc2)s1)C1CCS(=O)(=O)C1 (stereo not given),-0.2,5.4,7.4*,-2.1,0.7,16.3*,-7.4,3.6
CC(C)Nc1ccc(Nc2ccnc3cc4ccccc4cc23)cc1,7.4,-9.9,85.2*,3.7,-2.1,88.3*,79.6*,89.7*
Cn1c(=O)c2c([nH]c(OCc3ccc(Cl)cc3Cl)[n+]2Cc2ccc(F)cc2)n(C)c1=O,-3.1,-0.1,-0.7,-4.0,26.8,nt,nt,nt
O=C(N/C(=C\c1cccnc1)c1nc2ccccc2[nH]1)c1cccc(Br)c1,-3.3,-8.9,66.3*,-7.3,-1.8,80.3*,-3.1,57.3*
Cc1ccc(F)c(S(=O)(=O)NC(=O)C2(C)CCN2C(=O)c2ccccc2)c1 (stereo not given),nt,nt,-0.2,nt,nt,nt,nt,nt
O=C(NCc1n[nH]c(=S)n1Cc1ccccc1)c1ccc(Cl)cc1Cl,-1.8,-7.1,5.8*,9.6,53.2,12.7*,0.8,5.4
CN1CCN(C(CNC(=O)Nc2ccc(Cl)cc2)c2ccc(F)cc2)CC1 (stereo not given),0.6,-6.9,28.0*,-2.4,44.5,52.2*,8.8,28.5*
COc1ccc(Nc2nnc(SCC(=O)N(CC(C)C)C3CCS(=O)(=O)C3)s2)cc1 (stereo not given),nt,nt,11.1*,nt,nt,28.8*,8.9,17.7*
Cn1c(=O)c(=O)n(C)c2cc(S(=O)(=O)NCCOc3ccccc3Cl)ccc21,0.7,-3.2,-0.4,-3.8,-15.8,nt,nt,nt
SMILES,APOBEC3A inh,p-CIP stab down,Tb MetRS inh,APOBEC3G inh,PHOSPHO1 inh,TbMetRS confirm,Jurkat tox,TbMetRS FP orth
COc1ccc(-n2cc(CNCCCn3ccnc3)c(-c3cccc(F)c3)n2)cc1,-5.9,15.6,15.9*,-8.8,24.1,5.1,3.6,4.3
O=C(CSc1nc2ncc(Br)cc2[nH]1)c1ccc([N+](=O)[O-])cc1,-2.1,4.7,18.2*,-2.8,-17.6,51.7*,1.9,24.2*
CC(=O)Nc1cncc(-c2ccccc2F)n1,nt,nt,-0.1,nt,nt,nt,nt,nt
O=C1CC(c2cccs2)Sc2nc3ccccc3n21 (stereo not given),2.9,-52.4,-0.2,-3.4,18.0,nt,nt,nt
CC(=O)c1c[nH]c(C(=O)NCc2cccc(C(F)(F)F)c2)c1,3.5,-7.6,92.1*,4.6,9.3,94.0*,-0.3,77.5*
Cc1cc(C)nc(NS(=O)(=O)c2ccc(NC(=O)c3ccccc3Br)cc2)n1,nt,nt,0.3,nt,nt,nt,nt,nt
COc1ccc(CNc2ncnc3c2[nH]c2ccccc23)cc1,1.7,-8.7,88.4*,2.2,-14.9,94.4*,24.0*,73.2*
O=C(Cc1nc2ccccc2[nH]1)c1ccc(Cl)cc1,-3.9,-3.7,0.6,-7.8,28.0,nt,nt,nt
O=C(CN(Cc1ccccc1)C1=NCCS1)c1ccc(Cl)cc1,2.4,-11.7,24.7*,-2.4,0.8,41.8*,12.8,23.1*
O=C(Nc1cccc2c1CCCC2)c1cc(C2CCCCN2C(=O)c2cccs2)on1 (stereo not given),nt,nt,0.0,nt,nt,nt,nt,nt
O=C(Nc1cc(Cl)ccc1F)c1ccc(-n2cncn2)c([N+](=O)[O-])c1,10.8,nt,21.8*,-9.1,nt,58.5*,-2.2,21.0*
O=C(COc1ccc2ccccc2c1)Nc1nc2ccccc2[nH]1,6.0,-4.8,9.1*,-0.8,11.5,12.5*,2.1,5.4
Cc1ccccc1Nc1nnc(SCC(=O)N(C)C2CCS(=O)(=O)C2)s1 (stereo not given),0.1,1.3,0.2,2.7,12.6,nt,nt,nt
CCOC(=O)c1c(NC(=O)COC(=O)c2ccc(NC(=O)CC#N)cc2)sc(C(=O)NC)c1C,0.0,nt,-0.2,2.4,nt,nt,nt,nt
CN(Cc1ccc2c(c1)CCCN2C)C(=O)[C@H]1O[C@@H](n2ccc(=O)[nH]c2=O)[C@H](O)[C@@H]1O,nt,nt,-0.7,nt,nt,nt,nt,nt
CN(CC(=O)Nc1ccc(Cl)c(C(F)(F)F)c1)C(=O)/C=C/c1ccco1,-0.6,-22.0,29.5*,0.9,-14.1,37.8*,0.6,21.0*

# Screening results as filed in PubChem BioAssay.
